Results gathered from unrelated publications.
Target: Serine/threonine-protein kinase VRK2 (VRK2, Homo sapiens, UniProt Q86Y07)

With `CC(=O)C1=C(C)N(c2cccc(C(F)(F)F)c2)C(=O)N[C@@H]1c1ccc(C#N)nc1` the remaining binding was 77.6% (cell-free assay, competition with immobilised ligand; 1 µM).
For `N[C@H]1CCN(c2nccc(-c3cnn4ncccc34)n2)C1`, the remaining binding was 83% (binding; 1 µM).
With `O=C(N1CCS(=O)(=O)CC1)N1C[C@H](c2ccc(OC(F)(F)F)cc2)C[C@H](c2nc(C3CC3)no2)C1` the remaining binding was 90% (cell-free assay, competition with immobilised ligand; 1 µM).
`c1cnn2ncc(-c3ccnc(N4CCC45COC5)n3)c2c1` has a remaining binding of 74% (binding; 1 µM).
With `CC1=C(C#N)C(c2ccc3c(c2)c(NC(=O)c2ccccc2C)nn3C)C(C#N)=C(C)N1` the remaining binding was 72% (cell-free assay, competition with immobilised ligand; 1 µM).
With `CN(C)c1nccc(-c2cnc3ncccn23)n1` the remaining binding was 64% (binding; 1 µM).
For `O=C(Nc1c[nH]nc1C(=O)NC1CCNCC1)c1cc(F)cc(F)c1`, the remaining binding was 100% (binding, competition with immobilised ligand; 1 µM).
`Cc1cnc(Nc2ccc(C(=O)N3CCC(N4CCCC4)CC3)cc2)nc1-c1cc2ccccc2s1` has a remaining binding of 81% (binding, competition with immobilised ligand; 1 µM).
For `COc1cnc(Nc2cccc(S(N)(=O)=O)c2)nc1N1CCN(c2ccccc2)CC1`, the remaining binding was 69% (binding, competition with immobilised ligand; 1 µM).
The remaining binding of `CC(C)CC(=O)N1CCc2nc(-c3ccc(Br)cc3)nc(N(C)Cc3ccccc3)c2C1` is reported as 77% (cell-free assay, competition with immobilised ligand; 0.1 µM).
With `CNC(=O)[C@@H]1CC[C@@H](n2c(-c3ccc4cnccc4c3)nc3ccc(C(=O)NCc4cccc(C(N)=O)c4)cc32)C1` the remaining binding was 100% (binding, competition with immobilised ligand; 1 µM).
The remaining binding of `NS(=O)(=O)c1cc(NC(=O)Cc2ccccc2)ccc1Oc1cccc(Cl)c1` is reported as 100% (cell-free assay, competition with immobilised ligand; 1 µM).
For `C=CC(=O)N1CCC(C(=O)NCC(=O)N2CCN(c3nc(-c4cnc(N)nc4C(F)F)nc(N4CCOCC4)n3)CC2)CC1`, the remaining binding was 93% (binding, competition with immobilised ligand; 1 µM).
The remaining binding of `O=C(NCCCN1CCOCC1)c1ccc(Nc2ncc(Cl)c(-c3ccc(Cl)s3)n2)cc1` is reported as 64% (binding, competition with immobilised ligand; 1 µM).
For `CN(C)c1nccc(-c2cnn3ncccc23)n1`, the remaining binding was 80% (binding; 1 µM).
`Cc1noc([C@H]2C[C@@H](c3ccc(C(F)(F)F)cc3)CN(C(=O)N3CCS(=O)(=O)C3)C2)n1` gave a remaining binding of 91% (cell-free assay, competition with immobilised ligand; 1 µM).
The remaining binding of `C[C@H]1CCN(c2nccc(-c3cnn4ncccc34)n2)C1` is reported as 81% (binding; 1 µM).
`O=C(c1ccc(Nc2ncc(Cl)c(-c3cc4ccccc4s3)n2)cc1)N1CCC(N2CCCC2)CC1` gave a remaining binding of 70% (binding, competition with immobilised ligand; 1 µM).
`CC1CCCN1c1nccc(-c2cnn3ncccc23)n1` (stereo not shown) gave a remaining binding of 100% (binding; 1 µM).
With `c1cncc(-c2cccc(Nc3nccc(NC4CCCCC4)n3)c2)c1` the remaining binding was 82% (binding, competition with immobilised ligand; 10 µM).
The remaining binding of `C[C@H](c1ccnc(Nc2nc3ccc(-c4cc(N(C)C)ncn4)cc3[nH]2)c1)N1CCN(C(=O)CC(F)(F)F)CC1` is reported as 94% (cell-free assay, competition with immobilised ligand; 0.1 µM).
`CN(c1nccc(-c2cnn3ncccc23)n1)C1CC1` has a remaining binding of 100% (binding; 1 µM).
